CHOP UPR activ – apoptotic UPR (CHOP) activation. CHO-CHOP luciferase reporter, luminescence; percent of tunicamycin response over DMSO baseline. activation, % at 10 µM. hit rate 0.34% among 330,000;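 active means at 10 µM dose, activation of 40% or more, normalized to positive control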;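 further: 100% = tunicamycin at 10 µg/mL and 0% = DMSO alone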
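measured by = luciferase luminescence | assay system = CHO-CHOP cells, stable luciferase reporter of PERK-eIF2a-CHOP signalling | amount = 500 reporter cells seeded per well | timing = 6 h compound exposure at 37 °C after overnight seeding | controls = positive tunicamycin 10 µg/mL, negative DMSO alone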
Mdm2 MdmX PPI – disrupts the human Mdm2-MdmX interaction; O15151+Q00987; SaOS-2 split-luciferase Mdm2/MdmX complementation, luminescence; hit rate 3% among 330,000; inhibition, % at 8 µM;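 active means inhibition of at least 50% at 8 µM in the primary screen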
Target sequence (O15151 whole entry, looked up): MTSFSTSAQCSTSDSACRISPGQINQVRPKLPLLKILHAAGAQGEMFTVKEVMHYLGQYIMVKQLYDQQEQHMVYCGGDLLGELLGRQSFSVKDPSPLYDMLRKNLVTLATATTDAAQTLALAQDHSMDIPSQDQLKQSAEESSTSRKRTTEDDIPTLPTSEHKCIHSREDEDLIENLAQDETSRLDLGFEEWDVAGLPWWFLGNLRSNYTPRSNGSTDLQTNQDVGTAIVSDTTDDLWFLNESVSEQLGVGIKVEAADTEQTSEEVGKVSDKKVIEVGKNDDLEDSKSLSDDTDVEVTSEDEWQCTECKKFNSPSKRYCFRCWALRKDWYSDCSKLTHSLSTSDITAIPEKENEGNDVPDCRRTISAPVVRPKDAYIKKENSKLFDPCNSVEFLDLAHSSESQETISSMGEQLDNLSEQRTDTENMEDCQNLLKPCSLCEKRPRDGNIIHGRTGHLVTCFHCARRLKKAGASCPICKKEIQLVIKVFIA
Target sequence (Q00987 whole entry, looked up): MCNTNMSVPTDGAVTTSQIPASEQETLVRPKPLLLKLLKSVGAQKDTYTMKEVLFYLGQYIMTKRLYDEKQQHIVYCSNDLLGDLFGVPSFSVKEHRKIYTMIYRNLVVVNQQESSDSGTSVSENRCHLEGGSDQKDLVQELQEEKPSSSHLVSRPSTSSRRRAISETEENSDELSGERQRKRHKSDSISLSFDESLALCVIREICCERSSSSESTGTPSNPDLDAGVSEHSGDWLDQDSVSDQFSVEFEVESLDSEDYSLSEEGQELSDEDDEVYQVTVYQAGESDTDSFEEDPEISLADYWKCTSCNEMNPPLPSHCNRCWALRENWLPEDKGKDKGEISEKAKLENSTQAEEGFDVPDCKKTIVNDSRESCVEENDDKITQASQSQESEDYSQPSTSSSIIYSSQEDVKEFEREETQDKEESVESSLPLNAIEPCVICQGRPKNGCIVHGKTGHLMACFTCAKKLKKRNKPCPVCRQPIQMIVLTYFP
XBP1 UPR activ – activators of adaptive arm of unfolded protein response (XBP1); hit rate 0.33% among 330,000; activation, % at 20 µM; CHO-XBP1 luciferase reporter, IRE1-XBP1 UPR activation, luminescence; percent of tunicamycin response, DMSO as zero;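 active means versus positive control, 20 µM dose yields 30% or more activation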;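 further: 100% = tunicamycin at 10 µg/mL and 0% = DMSO only wells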
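Test system: CHO-XBP1 luciferase reporter cells | Buffer or medium: Serum-containing F12 medium, 10% FBS | Schedule: 6 h compound exposure at 37 °C, 5% CO2 | Detection: Steady-Glo luciferase glow luminescence, 10 min after reagent addition | Read-out basis: Activation, % of tunicamycin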
Beta apoptosis – beta cell apoptosis inhibition. INS-1E cytokine-induced death, ATP luminescence, 48 h; percent of positive-control rescue, neutral wells zero. protection from apoptosis, % (test concentration not listed). hit rate 0.8% among 300,000. AID 435005;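 active means Every replicate reaches about 75%, or at least half do and their mean reaches it too, limit read from the data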;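 further: 0% = cytokine-treated negative control wells and 100% = positive control rescue; higher means more ATP so stronger rescue from cytokine killing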
T cruzi inh – blocks replication of Trypanosoma cruzi. T. cruzi beta-gal in NIH3T3, luminescence, 90 h. inhibition, % (concentration not given with the values). hit rate 1.4% among 300,000. AID 1885;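 active means mean inhibition across valid replicates above about 55%, limit read from the data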;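 further: signal also drops with host cell toxicity which is not excluded here; 0% = plate median of DMSO wells and 100% = zero luminescence signal; higher percent means less beta-gal luminescence so fewer parasites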
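Read-out: Parasite load inhibition, % | Test system: Mouse NIH/3T3 fibroblasts infected with β-gal-expressing T. cruzi Tulahuen C4 | Amount: 5,000 cells/well | Medium: DMEM, 2% fetal bovine serum | Signal: GalScreen β-gal luminescence, detergent lysis, 60 min | Timing: 3 h attach, ≥90 h co-culture | Also added: Tulahuen C4 trypomastigotes, 5000/well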
CSC inhib – blocks cancer stem cells. hit rate 1.1% among 300,000. inhibition, % at 7.5 µM. cancer stem cell-like cells viability, luminescence; in the data active means inhibition above about 75%; tested in HMLE shEcad cells
Mdm2-MdmX conf – confirmation of human Mdm2/MdmX interaction inhibitors. inhibition, % at 8 µM. Mdm2-MdmX binding, luminescent assay. hit rate 55% among 10,000. shares compounds with Mdm2 MdmX PPI; in the data active means inhibition above about 40%
FLuc counter – inhibits full-length luciferase, flagging false Mdm2/MdmX hits; shares compounds with Mdm2 MdmX PPI; SaOS-2 full-length luciferase counterscreen, luminescence; inhibition, % at 8 µM; hit rate 77% among 6,200; AID 504607;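 active means mean inhibition at 8 µM reaching about 37%, which flags the compound as non-specific, limit read from the data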;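 further: p53-null SaOS-2 cells with luciferase driven by a doxycycline-inducible promoter; compound on cells about two nights before reading with doxycycline added after day one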
* marks the source's active call; other numbers are inactive results; nt = no result shown. This is a sample that favours compounds with a hit; in the whole collection about 5% have one here.

SMILES | CHOP UPR activ | Mdm2 MdmX PPI | XBP1 UPR activ | Beta apoptosis | T cruzi inh | CSC inhib | Mdm2-MdmX conf | FLuc counter
C/C(=N\Nc1ccc(S(N)(=O)=O)cc1[N+](=O)[O-])c1cccnc1 | 4 | 58* | 1 | 0 | 6 | 9 | 1 | nt
COc1cc(/C=C/C(=O)OCC(=O)NCC(=O)Nc2cccc(C)c2C)ccc1OC(F)F | 0 | 19 | 1 | 0 | nt | -4 | nt | nt
CCOC(=O)[C@H]1[C@H]2COc3ccc(C)cc3[C@@H]2N2C(=O)c3ccc(Cl)cc3NC(=O)[C@@]12C | 0 | 25 | 2 | -1 | nt | 15 | nt | nt
Cc1onc(-c2ccccc2)c1C(=O)Nc1nnc(C(C)(C)C)s1 | 3 | 4 | 0 | -5 | -10 | -2 | nt | nt
O=c1cc(Nc2ccc3c(c2)OCO3)[nH]c(=O)n1-c1ccc(Br)cc1 | 2 | 10 | -2 | 6 | 46 | 4 | nt | nt
COc1cc(NC(=O)c2cc(-c3ccccc3)on2)cc(OC)c1OC | 0 | -4 | -5 | 2 | -4 | 15 | nt | nt
Cc1ccc(-c2cc(C(F)F)n3ncc(C(=O)Nc4c(C)nn(Cc5c(Cl)cccc5Cl)c4C)c3n2)cc1 | 23 | 80* | 28 | 9 | -5 | 15 | -9 | nt
COc1ccc(-n2cc(-c3ccccc3)c3c(N4CCN(CCO)CC4)ncnc32)cc1 | 2 | 51* | 2 | 2 | 32 | -4 | 16 | nt
COc1ccc(NC(=O)Cn2nnc(-c3ccccc3NC(=O)c3ccco3)n2)cc1 | -4 | 55* | 1 | 9 | 1 | 7 | 56* | 16
CSCCC(Nc1ncnc2ccc(Br)cc12)C(=O)O (stereo not drawn) | -1 | 11 | -2 | -3 | 1 | -8 | nt | nt
O=S(=O)(CCN1CCSCC1)c1ccccc1 | 2 | 27 | -2 | 2 | -21 | -5 | nt | nt
CC(C)COc1cccc(C(=O)N(CC(=O)Nc2ccccc2C(F)(F)F)Cc2ccco2)c1 | 0 | -13 | -3 | 2 | nt | nt | nt | nt
COC(=O)c1cc(C)nc2c1C(=O)C(=O)C=C2N1CCOCC1 | -8 | 65* | -9 | 104* | 67* | 51 | 26 | nt
CCCCCN1C=CC(=C2C(=O)c3ccccc3C2=O)C=C1 | -10 | 78* | -12 | 39 | 16 | 55 | 83* | 21
O=[N+]([O-])c1cc(Cl)ccc1NCCNc1ncc(C(F)(F)F)cc1Cl | 1 | -1 | -3 | 9 | 31 | 3 | nt | nt
CN(C)CCCNC(=O)C[C@H]1C[C@H](C(=O)N2CCCCC2)[C@@]2(C)c3[nH]c4ccc(Cl)cc4c3CCN2C1=O | 1 | 12 | 0 | nt | nt | nt | nt | nt
CCOc1ccccc1C(=O)Nc1ccc2c(c1)C(=O)NC2=O | 0 | 20 | -2 | -4 | -8 | -11 | nt | nt
CC1(c2ccc3c(c2)OCCO3)NC(=O)N(CC(=O)Nc2ccccc2F)C1=O (stereo not drawn) | -2 | 1 | -4 | nt | nt | nt | nt | nt
N#CC(c1cccc(Cl)c1)c1ccc2c(C(F)(F)F)cc(C(F)(F)F)nc2n1 (stereo not drawn) | 18 | 98* | 2 | 114* | 20 | 107* | 94* | 57*
S=C(NCCc1ccccc1)Nc1ccc(N2CCCCC2)cc1 | 1 | 5 | 5 | 1 | -12 | -4 | nt | nt
Cc1[nH]nc2ncc(C(=O)c3cc(F)ccc3O)cc12 | -1 | 52* | 6 | -12 | -10 | -12 | 35 | 61*
Cc1ccc(C(=O)N[C@H](C(=O)NC2CCCCCCC2)C(C)C)cc1 | -1 | 22 | 2 | 0 | nt | nt | nt | nt
CCCCC(=O)Nc1ccc(C(=O)NNC(=O)c2ccc(C)c(Br)c2)cc1 | -1 | 65* | 0 | 2 | -3 | nt | 31 | 43*
Cc1ccccc1C(=O)O/N=C(\N)c1ccccc1 | -9 | 86* | -11 | 6 | 1 | -1 | 41* | 114*
O=C(/C=C/c1cccc([N+](=O)[O-])c1)Nc1ccc(NC(=O)c2cccs2)cc1 | 1 | 85* | -1 | -3 | 18 | -7 | 3 | nt
SMILES | CHOP UPR activ | Mdm2 MdmX PPI | XBP1 UPR activ | Beta apoptosis | T cruzi inh | CSC inhib | Mdm2-MdmX conf | FLuc counter
Clc1ccc(-n2nnnc2-c2cnc(-c3ccncc3)nc2-c2cccs2)cc1 | 0 | 40 | -1 | 2 | 4 | -1 | nt | nt
Cc1ccccc1Nc1nc(N)nc(COC(=O)c2cccn2C)n1 | 3 | -76 | 3 | -7 | -6 | nt | nt | nt
Cc1cccc(-c2nc3c(c(SCC(=O)N4CCOCC4)n2)Cc2c(CO)cnc(C)c2O3)c1 | 0 | 28 | 0 | 7 | 25 | 10 | nt | nt
Nc1nc(-c2ccccc2)cc(-c2ccccc2O)n1 | -1 | 80* | -7 | -19 | 0 | 23 | 28 | nt
COc1ccc(NC(=O)CC2C(=O)N(c3ccc(F)cc3)C(=S)N2NC(=O)c2ccc(Cl)cc2)cc1 (stereo not drawn) | 2 | -27 | -1 | 3 | -72 | 7 | nt | nt
Cc1ccc(S(=O)(=O)/N=C(/Nc2c(C)cccc2C)c2ccccc2)cc1 | 1 | 23 | -2 | 5 | nt | -9 | nt | nt
COc1ccc(C(=O)c2ccc(N(C)C)cc2)c(OC)c1 | 1 | 62* | -1 | 11 | -32 | 72 | 48* | 37*
O=S1(=O)NC(=NCCc2ccccn2)c2ccccc21 | 0 | 11 | -5 | -3 | -4 | -22 | nt | nt
O=C(NCc1cc(C(F)(F)F)ccc1Cl)c1cccc2c1C(=O)c1ccc(-c3ccc(OC(F)(F)F)cc3)cc1S2(=O)=O | 91* | 77* | 162* | 4 | nt | 19 | -13 | nt
CCN(CC)c1ccc2c(cc1=O)[C@@H](NC)CCc1cc(OC)c(OC)c(OC)c1-2 | -2 | 69* | 23 | 39 | 35 | 56 | 61* | 90*
O=C(C1Cc2ccccc2CN1S(=O)(=O)c1cccs1)N1CCCCC1 (stereo not drawn) | 0 | 13 | 0 | -2 | -10 | -10 | nt | nt
O=C(CSc1cn[nH]n1)Nc1ccc(Cl)cc1Cl | 0 | -15 | -1 | -13 | 13 | nt | nt | nt
Cc1cc(=O)n2c(n1)NC(Nc1cccc(C)c1C)=NC2c1ccccc1 (stereo not drawn) | 1 | 20 | -1 | -2 | -2 | -9 | nt | nt
COc1ccc(O)c(/C=N/Nc2nc(C)cc(-c3ccccc3)n2)c1 | 6 | 29 | -2 | 5 | -7 | 30 | nt | nt
NC(=S)NN=C1c2cc(OCCN3CCOCC3)ccc2-c2ccc(OCCN3CCOCC3)cc21 | 2 | 60* | -5 | -1 | 36 | 38 | 25 | nt
COCCCNCCCOc1ccc(Cl)cc1C(C)(C)C | 5 | 44 | 3 | 8 | 46 | 23 | nt | nt
CCCCN(C(=S)NC(=O)c1cc(OC)c(OC)c(OC)c1)c1c(N)n(Cc2ccccc2)c(=O)[nH]c1=O | 0 | 13 | 0 | 2 | -14 | -27 | nt | nt
O=C(O)c1cccc(Nc2ncnc3ccccc23)c1 | -2 | -22 | -6 | -2 | -1 | 0 | nt | nt
